From ChEMBL document CHEMBL4477192, “Laxitextines A and B, Cyathane Xylosides from the Tropical Fungus Laxitextum incrustatum” (J Nat Prod, 2016)
Values after ≈ are worked out from the molar mass of the structure shown. Active and inactive are the calls of the source. No cut-off for these calls is given here.

Assays:
Staphylococcus aureus [1] = test: Antimicrobial activity against Methicillin-resistant Staphylococcus aureus DSM 1182 at 20 uL of 1 mg/ml compound solution after 24 to 48 hrs by serial dilution method; assay type: functional
Staphylococcus aureus [2] = test: Antimicrobial activity against Staphylococcus aureus DSM 346 at 20 uL of 1 mg/ml compound solution after 24 to 48 hrs by serial dilution method; assay type: functional
Bacillus subtilis = test: Antimicrobial activity against Bacillus subtilis DSM 10 after 24 to 48 hrs by serial dilution method; assay type: functional
MCF7 = test: Antiproliferative activity against human MCF7 cells after 5 days by MTT assay; assay type: functional, cell-based; settings: MCF7, 120 h
How it was run: (§1)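 Serial dilution in 96-well tissue-culture plates starting from 3.0 μL of 1 mg/mL stock. L929 grown in DMEM; MCF-7 and A431 in RPMI; each with 10% FBS. Incubation at 37 °C under 5% CO2 for 5 days. Methanol as negative control, epothilone A as positive control. IC50 in μM.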

L929 = test: Antiproliferative activity against mouse L929 cells after 5 days by MTT assay; assay type: functional, cell-based; settings: L929, 120 h; how it was run: as §1
A-431 = test: Antiproliferative activity against human A431 cells after 5 days by MTT assay; assay type: functional, cell-based; settings: A-431, 120 h; how it was run: as §1
Staphylococcus aureus [3] = settings: DSM 1182
HUVEC = test: Antiproliferative activity against HUVEC after 5 days by MTT assay; assay type: functional, cell-based; settings: Homo sapiens, 120 h
Staphylococcus aureus [4] = test: Antimicrobial activity against Staphylococcus aureus DSM 346 at 2 uL of 1 mg/ml compound solution after 24 to 48 hrs by serial dilution method; assay type: functional
Staphylococcus aureus [5] = test: microbe, parasite or virus in culture; settings: DSM 1182

SMILES	MIC (Staphylococcus aureus [1]) [µM]	MIC (Staphylococcus aureus [2])	MIC (Bacillus subtilis) [µM]	IC50 (MCF7) [µM]	IC50 (L929) [µM]	IC50 (A-431) [µM]	MIC (Staphylococcus aureus [3])	IC50 (HUVEC) [µM]	MIC (Staphylococcus aureus [4])	MIC (Staphylococcus aureus [5]) [µg/mL]
CC(C)C1=C2[C@H]3CC[C@@H]4[C@@H]5O[C@]6(O)[C@@]7(O)[C@@H](OC[C@]6(O)O5)O[C@@H]([C@@H]47)[C@]3(C)CC[C@@]2(C)CC1	140 (≈ 62.8 µg/mL)	15.7 µg/mL	37.4 (≈ 16.8 µg/mL)	2	16.1	4.9	inactive	3.6	inactive	
CC(C)C1=C2[C@H]3CC[C@@H]4CO[C@@]5(O)[C@H](O)CO[C@H]6O[C@@H]([C@@H]4[C@]65O)[C@]3(C)CC[C@@]2(C)CC1	17.9 (≈ 7.78 µg/mL)	17.9 µM	76.7 (≈ 33.3 µg/mL)	2.3	17.3	5.8	inactive	4.8	6.6 µg/mL (≈ 15.2 µM)	
CN[C@H](CC(C)C)C(=O)N[C@H]1C(=O)N[C@@H](CC(N)=O)C(=O)N[C@H]2C(=O)N[C@H]3C(=O)N[C@H](C(=O)N[C@H](C(=O)O)c4cc(O)cc(O)c4-c4cc3ccc4O)[C@H](O)c3ccc(c(Cl)c3)Oc3cc2cc(c3O[C@@H]2O[C@H](CO)[C@@H](O)[C@H](O)[C@H]2O[C@H]2C[C@](C)(N)[C@H](O)[C@H](C)O2)Oc2ccc(cc2Cl)[C@H]1O [VANCOMYCIN]										1.6 (≈ 1.1 µM)
